Measured values taken from ChEMBL document CHEMBL4007489, “First Bispecific Inhibitors of the Epidermal Growth Factor Receptor Kinase and the NF-κB Activity As Novel Anticancer Agents” (J Med Chem, 2017).
One block for each compound: values may come before it. Activity calls are given as the source filed them. The calls are words filed in the database; no cut-off is given here.

Tests used:
[1] = target: Serine/threonine-protein kinase TBK1 (Homo sapiens) (UniProt Q9UHD2); test: Inhibition of TNFalpha-stimulated TBK1 in human U937 cells assessed as residual activity at 10 uM in presence of ATP relative to control; format: cell-based
[2] = target: Inhibitor of nuclear factor kappa-B kinase subunit beta (Homo sapiens) (UniProt O14920); test: Inhibition of TNFalpha-stimulated IKKbeta in human U937 cells assessed as residual activity at 10 uM in presence of ATP relative to control; format: cell-based
Sequence of Inhibitor of nuclear factor kappa-B kinase subunit beta (Homo sapiens) (O14920 whole entry): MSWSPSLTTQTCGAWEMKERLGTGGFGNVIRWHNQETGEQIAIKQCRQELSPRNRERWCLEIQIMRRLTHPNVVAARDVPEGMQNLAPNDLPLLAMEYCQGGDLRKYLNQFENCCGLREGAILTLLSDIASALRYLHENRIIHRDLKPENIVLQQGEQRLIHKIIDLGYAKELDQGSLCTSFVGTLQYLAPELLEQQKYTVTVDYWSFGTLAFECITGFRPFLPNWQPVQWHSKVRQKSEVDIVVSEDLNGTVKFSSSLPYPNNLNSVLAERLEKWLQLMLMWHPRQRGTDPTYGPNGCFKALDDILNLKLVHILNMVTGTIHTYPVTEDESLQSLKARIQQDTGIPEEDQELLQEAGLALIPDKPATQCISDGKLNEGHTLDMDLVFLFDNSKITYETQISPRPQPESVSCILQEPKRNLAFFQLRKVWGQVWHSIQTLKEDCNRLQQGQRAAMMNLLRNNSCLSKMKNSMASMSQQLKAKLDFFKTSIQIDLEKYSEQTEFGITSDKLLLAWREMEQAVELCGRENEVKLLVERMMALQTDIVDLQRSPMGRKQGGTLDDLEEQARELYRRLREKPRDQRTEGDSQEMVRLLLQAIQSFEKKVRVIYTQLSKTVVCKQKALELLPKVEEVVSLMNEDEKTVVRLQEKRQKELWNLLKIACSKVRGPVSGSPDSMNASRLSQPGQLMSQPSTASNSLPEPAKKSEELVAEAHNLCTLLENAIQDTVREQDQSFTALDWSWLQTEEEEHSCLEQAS

cells = format: cell-based; settings: Homo sapiens, U-937
[3] = target: T1, Epidermal growth factor receptor (Homo sapiens, UniProt P00533); settings: at 150 nM
T1 sequence (P00533 whole entry): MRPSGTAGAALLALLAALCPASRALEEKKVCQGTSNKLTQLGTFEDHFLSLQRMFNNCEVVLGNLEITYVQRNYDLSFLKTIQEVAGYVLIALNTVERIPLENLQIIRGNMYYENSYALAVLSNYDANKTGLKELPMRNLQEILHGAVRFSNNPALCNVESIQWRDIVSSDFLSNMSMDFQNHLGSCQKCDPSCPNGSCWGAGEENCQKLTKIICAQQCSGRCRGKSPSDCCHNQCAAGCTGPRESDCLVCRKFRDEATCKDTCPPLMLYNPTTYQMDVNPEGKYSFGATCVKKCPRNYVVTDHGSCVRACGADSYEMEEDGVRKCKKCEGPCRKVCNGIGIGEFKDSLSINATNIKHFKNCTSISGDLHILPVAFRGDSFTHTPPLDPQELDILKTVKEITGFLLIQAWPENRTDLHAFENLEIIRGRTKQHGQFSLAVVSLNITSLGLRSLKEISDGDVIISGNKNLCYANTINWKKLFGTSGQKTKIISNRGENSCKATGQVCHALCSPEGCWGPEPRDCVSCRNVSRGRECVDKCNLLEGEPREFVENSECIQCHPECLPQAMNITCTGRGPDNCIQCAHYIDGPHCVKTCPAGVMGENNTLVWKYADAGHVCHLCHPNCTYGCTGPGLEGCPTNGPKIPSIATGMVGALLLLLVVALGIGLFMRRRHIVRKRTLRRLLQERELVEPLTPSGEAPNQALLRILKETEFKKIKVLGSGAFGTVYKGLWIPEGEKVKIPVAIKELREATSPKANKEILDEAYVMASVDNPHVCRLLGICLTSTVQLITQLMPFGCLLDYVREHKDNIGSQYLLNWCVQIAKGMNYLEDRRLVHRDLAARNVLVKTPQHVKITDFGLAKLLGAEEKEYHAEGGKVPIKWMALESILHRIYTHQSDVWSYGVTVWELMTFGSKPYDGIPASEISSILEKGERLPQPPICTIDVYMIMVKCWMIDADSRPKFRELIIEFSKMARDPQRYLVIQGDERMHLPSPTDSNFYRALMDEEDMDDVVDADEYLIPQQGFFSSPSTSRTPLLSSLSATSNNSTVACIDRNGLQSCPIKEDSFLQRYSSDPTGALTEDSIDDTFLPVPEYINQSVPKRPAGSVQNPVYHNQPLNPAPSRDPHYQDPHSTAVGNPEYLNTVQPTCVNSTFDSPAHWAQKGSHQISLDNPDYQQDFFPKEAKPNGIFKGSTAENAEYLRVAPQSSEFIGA

Homo sapiens [4] = species: Homo sapiens; settings: at 10 µM;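 further: luciferase reporter readout of NF-kappaB activity in human U937 cells, compound added 3 h before TNFalpha stimulation, signal read 2.5 h after stimulation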
[5] = target: T2, Receptor-interacting serine/threonine-protein kinase 2 (Homo sapiens, UniProt O43353); test: Inhibition of TNFalpha-stimulated RIPK2 in human U937 cells in presence of 5 uM ATP; format: cell-based
T2 sequence (O43353 whole entry): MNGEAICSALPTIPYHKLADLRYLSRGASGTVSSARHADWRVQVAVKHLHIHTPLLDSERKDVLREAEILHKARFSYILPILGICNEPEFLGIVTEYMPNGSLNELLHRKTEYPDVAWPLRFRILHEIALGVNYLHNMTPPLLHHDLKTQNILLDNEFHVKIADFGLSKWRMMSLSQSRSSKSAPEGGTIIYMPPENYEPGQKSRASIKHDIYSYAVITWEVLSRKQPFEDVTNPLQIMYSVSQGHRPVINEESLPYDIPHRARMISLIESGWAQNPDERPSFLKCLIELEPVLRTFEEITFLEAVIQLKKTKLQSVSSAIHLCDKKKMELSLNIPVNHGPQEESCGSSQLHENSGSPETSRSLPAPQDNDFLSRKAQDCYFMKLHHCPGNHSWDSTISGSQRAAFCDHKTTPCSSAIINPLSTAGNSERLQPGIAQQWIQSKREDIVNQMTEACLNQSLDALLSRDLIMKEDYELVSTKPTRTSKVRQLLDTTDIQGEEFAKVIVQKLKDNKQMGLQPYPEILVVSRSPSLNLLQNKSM

[6] = target: Protein kinase C zeta type (Homo sapiens) (UniProt Q05513); test: Inhibition of TNFalpha-stimulated PKCzeta in human U937 cells assessed as residual activity at 10 uM in presence of ATP relative to control; format: cell-based
Sequence of Protein kinase C zeta type (Homo sapiens) (Q05513 whole entry): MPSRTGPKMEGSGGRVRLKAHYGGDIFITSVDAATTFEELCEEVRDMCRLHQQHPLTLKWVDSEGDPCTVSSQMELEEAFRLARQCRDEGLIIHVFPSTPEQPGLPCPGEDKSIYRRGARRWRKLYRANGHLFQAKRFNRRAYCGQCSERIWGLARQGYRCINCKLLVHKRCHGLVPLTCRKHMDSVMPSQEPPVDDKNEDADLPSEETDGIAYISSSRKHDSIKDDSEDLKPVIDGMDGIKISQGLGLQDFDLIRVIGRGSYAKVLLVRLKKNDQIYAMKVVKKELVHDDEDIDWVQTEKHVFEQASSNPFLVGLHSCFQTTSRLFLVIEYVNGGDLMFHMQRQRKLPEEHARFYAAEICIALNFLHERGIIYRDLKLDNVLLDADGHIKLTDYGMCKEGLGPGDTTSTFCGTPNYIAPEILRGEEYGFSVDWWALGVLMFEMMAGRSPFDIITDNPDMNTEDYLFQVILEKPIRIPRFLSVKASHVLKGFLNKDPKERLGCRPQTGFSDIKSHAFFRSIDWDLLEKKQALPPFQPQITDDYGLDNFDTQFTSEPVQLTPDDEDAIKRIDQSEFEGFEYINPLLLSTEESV

[7] = target: Mitogen-activated protein kinase 14 (Homo sapiens) (UniProt Q16539); test: Inhibition of TNFalpha-stimulated SAPK2a in human U937 cells assessed as residual activity at 10 uM in presence of ATP relative to control; format: cell-based
Sequence of Mitogen-activated protein kinase 14 (Homo sapiens) (Q16539 whole entry): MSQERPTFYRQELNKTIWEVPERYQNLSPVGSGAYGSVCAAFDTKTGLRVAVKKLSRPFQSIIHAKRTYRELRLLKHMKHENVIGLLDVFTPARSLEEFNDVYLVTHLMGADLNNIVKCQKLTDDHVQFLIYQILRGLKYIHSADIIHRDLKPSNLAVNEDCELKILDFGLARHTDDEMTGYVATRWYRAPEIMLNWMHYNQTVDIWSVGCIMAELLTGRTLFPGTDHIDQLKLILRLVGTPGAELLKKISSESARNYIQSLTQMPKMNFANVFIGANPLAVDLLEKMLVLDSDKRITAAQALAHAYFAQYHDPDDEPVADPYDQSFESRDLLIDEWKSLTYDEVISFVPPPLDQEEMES

[8] = target: T1, Epidermal growth factor receptor; test: biochemical; format: cell-based
MDA-MB-231 [9] = test: cells; format: functional; settings: Homo sapiens, MDA-MB-231, 48 h
[10] = target: Mitogen-activated protein kinase kinase kinase 7 (Homo sapiens) (UniProt O43318); test: Inhibition of TNFalpha-stimulated TAK1 in human U937 cells assessed as residual activity at 10 uM in presence of ATP relative to control; format: cell-based
Sequence of Mitogen-activated protein kinase kinase kinase 7 (Homo sapiens) (O43318 whole entry): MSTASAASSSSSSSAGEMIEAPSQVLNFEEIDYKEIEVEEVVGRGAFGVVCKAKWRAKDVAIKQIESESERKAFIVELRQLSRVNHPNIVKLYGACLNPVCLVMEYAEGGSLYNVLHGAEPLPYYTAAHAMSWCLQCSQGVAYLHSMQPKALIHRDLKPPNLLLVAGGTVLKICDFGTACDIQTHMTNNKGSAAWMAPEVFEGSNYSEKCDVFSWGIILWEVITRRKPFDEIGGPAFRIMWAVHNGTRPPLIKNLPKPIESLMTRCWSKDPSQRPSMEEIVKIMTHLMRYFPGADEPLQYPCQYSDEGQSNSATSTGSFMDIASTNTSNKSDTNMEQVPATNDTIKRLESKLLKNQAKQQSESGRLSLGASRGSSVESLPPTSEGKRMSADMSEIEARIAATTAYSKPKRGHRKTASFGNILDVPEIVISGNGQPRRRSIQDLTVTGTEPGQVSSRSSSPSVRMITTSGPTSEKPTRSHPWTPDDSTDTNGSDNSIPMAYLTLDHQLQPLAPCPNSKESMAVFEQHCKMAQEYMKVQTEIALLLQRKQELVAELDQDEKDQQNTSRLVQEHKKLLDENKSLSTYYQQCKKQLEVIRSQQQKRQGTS

[11] = target: T2, Receptor-interacting serine/threonine-protein kinase 2; test: Inhibition of TNFalpha-stimulated RIPK2 in human U937 cells assessed as residual activity at 10 uM in presence of ATP relative to control; format: cell-based
[12] = target: Protein kinase C iota type (Homo sapiens) (UniProt P41743); test: Inhibition of TNFalpha-stimulated PKCI in human U937 cells assessed as residual activity at 10 uM in presence of ATP relative to control; format: cell-based
[13] = target: Inhibitor of nuclear factor kappa-B kinase subunit alpha (Homo sapiens) (UniProt O15111); test: Inhibition of TNFalpha-stimulated IKKalpha in human U937 cells assessed as residual activity at 10 uM in presence of ATP relative to control; format: cell-based
[14] = target: Transcription factor p65 (Homo sapiens) (UniProt Q04206); test: Inhibition of IL-1beta-stimulated nuclear translocation of GFP-tagged NF-kappaB-p65 (unknown origin) expressed in CHO cells preincubated with IL-1beta for 30 mins followed by compound addition by fluorescence assay; format: cell-based
Sequence of Transcription factor p65 (Homo sapiens) (Q04206 whole entry, the tested form may be a part): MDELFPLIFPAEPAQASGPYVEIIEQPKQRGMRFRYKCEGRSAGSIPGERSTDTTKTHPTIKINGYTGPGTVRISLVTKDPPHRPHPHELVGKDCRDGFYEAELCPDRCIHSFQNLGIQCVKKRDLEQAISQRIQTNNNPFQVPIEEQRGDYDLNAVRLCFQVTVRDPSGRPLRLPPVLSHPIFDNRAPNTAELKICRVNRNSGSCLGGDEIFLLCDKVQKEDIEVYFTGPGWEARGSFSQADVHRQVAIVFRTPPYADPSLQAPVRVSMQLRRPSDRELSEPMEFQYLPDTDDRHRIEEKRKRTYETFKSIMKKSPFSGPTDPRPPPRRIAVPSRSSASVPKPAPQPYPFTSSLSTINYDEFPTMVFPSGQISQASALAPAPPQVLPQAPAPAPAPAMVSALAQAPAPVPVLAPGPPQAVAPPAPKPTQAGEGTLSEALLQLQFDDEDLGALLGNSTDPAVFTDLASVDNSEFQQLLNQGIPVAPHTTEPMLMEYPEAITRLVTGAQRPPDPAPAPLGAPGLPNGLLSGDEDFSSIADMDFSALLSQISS
In short: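 A GFP-NF-κB-p65 fusion was used; cells were stimulated for 30 min with 25 ng/mL IL-1β. Translocation of the fusion protein from cytoplasm to nucleus was imaged, and the system automatically quantified the ratio of cytoplasmic to nuclear fluorescence per well.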

[15] = target: T3, Proteasome component C5 (Homo sapiens) (UniProt P20618); settings: 1 uM
T3 sequence (whole entry): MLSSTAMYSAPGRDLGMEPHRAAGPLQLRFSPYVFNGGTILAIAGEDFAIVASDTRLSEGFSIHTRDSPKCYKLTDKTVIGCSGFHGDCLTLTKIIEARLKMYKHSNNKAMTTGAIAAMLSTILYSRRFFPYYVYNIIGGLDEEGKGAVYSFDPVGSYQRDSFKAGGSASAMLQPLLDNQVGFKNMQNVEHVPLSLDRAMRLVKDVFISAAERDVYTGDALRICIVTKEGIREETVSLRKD

[16] = target: Proteasome Macropain subunit (Homo sapiens) (UniProt P49721); settings: 1 uM
Sequence of Proteasome Macropain subunit (Homo sapiens) (P49721 whole entry): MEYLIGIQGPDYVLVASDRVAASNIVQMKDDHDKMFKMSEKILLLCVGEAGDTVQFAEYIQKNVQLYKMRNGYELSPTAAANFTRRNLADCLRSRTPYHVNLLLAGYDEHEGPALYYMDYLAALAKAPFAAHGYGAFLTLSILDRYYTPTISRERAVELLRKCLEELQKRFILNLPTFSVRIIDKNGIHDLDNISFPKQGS

[17] = target: T4, Proteasome Macropain subunit MB1 (Homo sapiens) (UniProt P28074); test: Inhibition of chymotrypsin like activity of 26S proteasome derived from human MDA-MB-231 cells at 1 uM
T4 sequence (whole entry): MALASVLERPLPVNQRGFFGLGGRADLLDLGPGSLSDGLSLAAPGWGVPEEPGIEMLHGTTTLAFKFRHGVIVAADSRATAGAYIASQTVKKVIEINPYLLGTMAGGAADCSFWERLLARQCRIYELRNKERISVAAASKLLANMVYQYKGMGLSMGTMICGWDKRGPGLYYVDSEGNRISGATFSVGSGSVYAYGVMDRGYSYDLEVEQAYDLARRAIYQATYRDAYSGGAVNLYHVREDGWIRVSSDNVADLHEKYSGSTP
In short: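 Total protein extract from MDA-MB-231 cells served as the source of 26S proteasome. Trypsin-like, chymotrypsin-like and caspase-like activities were each measured with a specific fluorigenic peptide substrate.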

MDA-MB-231 [18] = test: Growth inhibition of human MDA-MB-231 cells at 20 uM after 48 hrs by MTT assay; format: functional, cell-based
In short: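 MDA-MB-231 cells seeded at 45000 per well and left to adhere overnight; compounds added after 24 h. Incubated a further 48 h at 37 °C. MTT added for 1 h, then cells lysed with 10% SDS in 0.01 N HCl for at least 2 h at 37 °C. Absorbance read at 570 nm.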

Homo sapiens [19] = species: Homo sapiens; test: Inhibition of TNFalpha-stimulated NF-kappaB (unknown origin) expressed in human U937 cells at 5 uM incubated for 3 hrs followed by TNFalpha stimulation measured after 2.5 hrs by luciferase reporter gene assay; format: cell-based
[20] = target: Transcription factor p65 (Homo sapiens) (UniProt Q04206); test: Inhibition of NF-kappaB-p65 binding to NF-kappaB response element oligonucleotide in nuclear extracts of 12 hrs compound pre-treated human MDA-MB-231 cells at 2.5 to 15 uM by ELISA
In short: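 MDA-MB-231 cells treated with compound or DMSO for 12 h; in some runs TNFα (20 ng/mL final) added for a further 20 min at 37 °C. Nuclear extracts prepared on ice and protein measured by Bradford. 5 μg of extract incubated on plate-immobilized NF-κB response element oligonucleotide. Bound complexes detected with anti-p65 primary and HRP secondary antibody, read at 450 nm. Specificity checked by competition with free oligonucleotide; triplicates.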

[21] = target: Transcription factor p65 (Homo sapiens) (UniProt Q04206); test: Inhibition of IL-1beta-stimulated nuclear translocation of GFP-tagged NF-kappaB-p65 (unknown origin) expressed in CHO cells at 15 uM preincubated with IL-1beta for 30 mins followed by compound addition by fluorescence assay; format: cell-based
[22] = Solubility in water; format: physicochemical; settings: buffer
[23] = target: Transcription factor p65 (Homo sapiens) (UniProt Q04206); test: Inhibition of IL-1beta-stimulated nuclear translocation of GFP-tagged NF-kappaB-p65 (unknown origin) expressed in CHO cells at 15 uM preincubated with IL-1beta for 30 mins followed by compound addition in presence of Pluronic F127 by fluorescence assay; format: cell-based
[24] = target: Receptor tyrosine-protein kinase erbB-4 (Homo sapiens) (UniProt Q15303); settings: 0.5 uM
MDA-MB-231 [25] = test: Antitumor activity against human MDA-MB-231 cells xenografted in NMRI nu/nu mouse at 25 mg/kg, sc administered 5 days post tumor cell inoculation treated for 14 days followed by treatment pause for 6 days followed by treatment continuation on every second day until day 28 measured on day 7, 14 and day 28; format: functional, organism-based
In short: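 MDA-MB-231 cells, 2 × 10^6 per site in Matrigel, injected into both flanks of female NMRI nu/nu mice about 8 weeks old; 6 mice per group. From day 5 after inoculation (day 1), sc dosing in PBS/propylene glycol 80:20. Dosing every weekday for 14 days, then a 6-day pause, then every second day from day 21 to sacrifice on day 28. Tumor diameters measured weekly by calipers; unpaired two-tailed t test against vehicle.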

Activity [1]: 92%
Activity [2]: 100%
IC50 (cells): 4100 nM
inhibition [3]: 86.1%
IC50 [5]: > 10000 nM
Activity [6]: 92%
Activity [7]: 78%
IC50 [8]: 17.2 nM
GI50 (MDA-MB-231 [9]): 9500 nM
Activity [10]: 106%
Activity [11]: 54%
Activity [12]: 106%
Activity [13]: 117%
Compound: S=C(NCc1ccccc1)Nc1ccc2ncnc(Nc3cccc(Br)c3)c2c1
inhibition (Homo sapiens [4]): 97%

inhibition [14]: Dose-dependent effect
inhibition [15]: Active
inhibition [16]: Active
inhibition [17]: Active
Compound: CC(C)C[C@H](NC(=O)[C@H](Cc1ccccc1)NC(=O)c1cnccn1)B(O)O

IC50 (cells): 700 nM
inhibition [3]: 60%
IC50 [8]: 120 nM
Compound: S=C(Nc1ccc2ncnc(Nc3cccc(Cl)c3)c2c1)Nc1ncc(Cl)s1
growth inhibition (GI) (MDA-MB-231 [18]): inactive
inhibition (Homo sapiens [19]): 88.2%

inhibition [20]: inactive
inhibition [21]: inactive
solubility [22]: Soluble
inhibition [23]: inactive
inhibition [24]: 46 to 76%
Compound: COc1cc2ncnc(Nc3ccc(F)c(Cl)c3)c2cc1OCCCN1CCOCC1 [GEFITINIB]
TGI (MDA-MB-231 [25]): Active
